Results reported in PMC3958936 (Bioorganic & medicinal chemistry, 2013).

Tests used:
[1] = system: HeLa, RKO, HaCaT, Jurkat T, BAEC; test: Cell proliferation assays, first generation, statements pooled over cell lines; type: cell-based; details: for anti-proliferative IC50 values, in words: first generation protocol, cell lines tested
[2] = system: SK-MEL2; test: Proliferation assay on SK-MEL2 cultured with reduced serum, 5% FBS; type: cell-based; details: 5% FBS versus 10% FBS
[3] = system: immortalized mouse embryonic fibroblasts (MEFs); type: cell-based; details: for IC50: Mus musculus, Fibroblast, read-out: estimated IC50, MEFs; for fold loss in activity in MEFs compared with cancer cell lines: estimated
[4] = system: IL-2 reporter gene; details: Jurkat T cells; data previously reported; ref Romo et al.[29]; cited from earlier work
[5] = system: DNA polymerases α and β; details: read-out: IC50, DNA polymerases α and β; direct in vitro inhibition; cited from earlier work
[6] = system: cancer cell lines; details: cell culture, variety of cancer cell lines; cited from earlier work
[7] = system: xenograft mouse models, melanoma models; details: several xenograft mouse models; cited from earlier work
[8] = system: SK-MEL2 melanoma cells; test: MTT cell proliferation assay, second-generation analogs, SK-MEL2; type: cell-based; details: versus DMDAPatA (2)
Outline: (§1)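 HeLa and SK-MEL2 cells were grown in DMEM, Jurkat T cells in RPMI 1640, each with 10% FBS and pen-strep at 37 °C, 5% CO2. Adherent lines were seeded at 2000 cells/well and allowed to recover overnight; Jurkat were seeded at 5000 cells/well with no recovery. Compound was given in 0.1% DMSO final for 72 h, then MTT read-out.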

[9] = system: Jurkat T cells; test: MTT cell proliferation assay, second-generation analogs, Jurkat T; type: cell-based, human; details: versus DMDAPatA (2)
Outline: as §1

[10] = system: HeLa, Jurkat T cells, and SK-MEL2; test: MTT cell proliferation assays, statements pooled over all three cell lines; type: cell-based; details: for cell proliferation inhibition activity, in words: all cell lines tested
[11] = system: HeLa; test: MTT cell proliferation assay, second-generation analogs, HeLa; type: cell-based, human; details: versus DMDAPatA (2)
Outline: as §1

[12] = system: cap-dependent (eIF4AI/II-dependent) translation; test: In vitro translation assay in rabbit reticulocyte lysate, cap-dependent cistron; type: biochemical; details: for fold loss of activity in in vitro translation assay: versus DMDAPatA (2)
Outline: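 Bicistronic reporter mRNA (cap-dependent firefly cistron; HCV IRES-driven Renilla cistron) was SP6-transcribed from linearized plasmid and purified. 200 ng RNA was translated in 20 μl rabbit reticulocyte lysate reactions with 70 mM KCl, 2 mM DTT and RNasin. Compound in DMSO was added at 5% (v/v) final. Reactions ran 1.5 h at 30 °C, then dual-luciferase read-out. Duplicates; 4 independent assays; IC50 by curve fitting, averaged.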

For `CC(/C=C/C(C)=C/[C@@H]1Cc2nc(cs2)CCCCC(=O)O[C@@H](C)C/C(C)=C/C=C\C(=O)O1)=C\CN(C)C` [Compound 2, C5-des-methyl, C3-des-amino pateamine A], the “fold lower activity than PatA in cell proliferation assays” value ([1]; DMDAPatA versus PatA) was “roughly 10 fold”, the “anti-proliferative IC50 values, in words” value [1] was “single-digit nanomolar” and the “fold reduced anti-proliferative activity under 5% FBS” value [2] was “roughly 2 fold”. For the same compound, the IC50 [3] was over 0.05 µM, the “fold loss in activity in MEFs compared with cancer cell lines” value [3] was “roughly 5 fold” and the “IC50 (nM) IL-2 reporter gene assay” value [4] was “sub-nanomolar”. The IC50 [5] was 3 to 19 µM, the “anti-proliferative IC50 values in cancer cell lines, in words” value [6] was “approximately single-digit nanomolar” and the “anticancer activity in xenograft mouse models” value [7] was “potent anticancer activity in several xenograft mouse models with especially significant regressions in melanoma models”.
In the case of `C/C(Br)=C\[C@@H]1Cc2nc(cs2)CCCCC(=O)O[C@@H](C)C/C(C)=C/C=C\C(=O)O1` [Compound 5], the “fold loss of activity in SK-MEL2 cells” value [8] is reported as at least 700 fold and the “fold loss of activity in Jurkat T cells” value [9] is reported as at least 700 fold.
In the case of `C/C(Br)=C\[C@@H]1Cc2nc(cs2)CCCCC(=O)O[C@@H](C)C/C(C)=C/C=C/C(=O)O1` [Compound 6], the “cell proliferation inhibition activity, in words” value [10] is reported as “inactive”.
For `CC(/C=C/C(C)=C/[C@@H]1Cc2nc(cs2)CCCCC(=O)O[C@@H](C)C/C(C)=C/C=C\C(=O)O1)=C\CN1CCOCC1` [Compound 9b], the “fold loss of activity in HeLa cells” value [11] was “greater than 400 fold”, the “fold loss of activity in SK-MEL2 cells” value [8] was “approximately 25 fold” and the “fold loss of activity in Jurkat T cells” value [9] was “at least 700 fold”. The “fold loss of activity in in vitro translation assay” value [12] was “roughly 3 fold”, the “fold increase of activity under 5% FBS” value [2] was “roughly 2 fold” and the IC50 [3] was over 2 µM. For the same compound, the “fold loss in activity in MEFs compared with cancer cell lines” value [3] was “roughly 5 fold”.
With `CC(/C=C/C(C)=C/[C@@H]1Cc2nc(cs2)CCCCC(=O)O[C@@H](C)C/C(C)=C/C=C\C(=O)O1)=C\CN1CCCC1` [Compound 9c] the “fold loss of activity in all cell lines” value ([10]; versus DMDAPatA (2), HeLa, SK-MEL2, Jurkat T) was about 2 fold, the “fold loss of activity in in vitro translation assay” value [12] was 2 fold and the IC50 [3] was over 0.1 µM.
With `CC(/C=C/C=C/CO)=C\[C@@H]1Cc2nc(cs2)CCCCC(=O)O[C@@H](C)C/C(C)=C/C=C\C(=O)O1` [Compound 9e] the “IC50 (nM) cap-dependent translation inhibition” value ([12]; rabbit reticulocyte lysate, 30 °C, 1.5 h, ± 1 standard deviation, N.E. = no effect up to concentration (nM) in parentheses) was “a degree of activity at high concentration”.
In the case of `CC(/C=C/C(C)=C/[C@@H]1Cc2nc(cs2)CCCCC(=O)O[C@@H](C)C/C(C)=C/C#CC(=O)O1)=C\CN(C)C` [Compound 10a], the “cell proliferation inhibition activity, in words” value [10] is reported as “no effect was observed”.
For `COCCC/C=C/C(C)=C/[C@@H]1Cc2nc(cs2)CCCCC(=O)O[C@@H](C)C/C(C)=C/C#CC(=O)O1` [Compound 10f], the “cell proliferation inhibition activity, in words” value [10] was “did not demonstrate any significant cell proliferation inhibition activity”.
In the case of `CC(/C=C/CCCO)=C\[C@@H]1Cc2nc(cs2)CCCCC(=O)O[C@@H](C)C/C(C)=C/C#CC(=O)O1` [Compound 10g], the “cell proliferation inhibition activity, in words” value [10] is reported as “did not demonstrate any significant cell proliferation inhibition activity”.
In the case of `CC(/C=C/C(C)=C/[C@@H]1Cc2nc(cs2)[C@@H](C)C[C@@H](N)CC(=O)O[C@@H](C)C/C(C)=C/C=C\C(=O)O1)=C\CN(C)C` [PatA (1), pateamine A, reference compound], the “anti-proliferative IC50 values, in words” value [1] is listed as “sub-nanomolar” and the “anti-proliferative IC50 values in cancer cell lines, in words” value [6] is listed as “sub-nanomolar range”.
